Laboratory results from ChEMBL document CHEMBL3992483, “Traceless Solid-Phase α-Hydroxytropolone Synthesis” (Medchemcomm, 2016).
Several values for one entry are separate records, joined by “and”; a condition that tells them apart may be missing. Identical values can stand only once.

How the values were obtained:
[1] = Inhibition of HIV1 RT-RNase H activity using 18-nucleotide 3'-fluorescein-labeled RNA/5'-dabsyl-labeled DNA hybrid after 10 mins by FRET assay; set-up: species or system Human immunodeficiency virus 1
[2] = test system: Human immunodeficiency virus 1; experiment: Stabilization of HIV1 RT-RNase H by sypro-orange dye-based differential scanning fluorimetric analysis
Method in brief: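 Thermal shift of HIV RT RNase H in 20 mM HEPES pH 7.5, 10 mM MgCl2, 100 mM NaCl with Sypro Orange at 1:2000. 1 µL of 1 mM compound in DMSO added to 49 µL of this buffer. Heated 30 to 80 °C in 0.2 °C steps, read at ex 483 / em 568 nm. ΔTm determined, duplicate runs.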

[3] = test system: Human immunodeficiency virus 1; experiment: Antiviral activity against HIV1 RF infected in human CEM-SS cells assessed as cytoprotective effect by measuring cell viability at 0.78 to 50 uM by XTT assay relative to control; type: functional
Method in brief: (§1)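 HIV-1 strain RF infection of CEM-SS cells. Samples dissolved at 10 mM in DMSO, tested at 2-fold dilutions from 50 µM down to 0.78 µM final, in duplicate. EC50 estimated by regression analysis.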

[4] = (§2) Cytotoxicity against human CEM-SS cells assessed as reduction in cell viability by XTT assay; type: cell-based; settings: CEM-SS cells
Method in brief: (§3)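 Uninfected CEM-SS cells in the same plate as the HIV-1 RF infection assay. Compounds tested at 2-fold dilutions from 50 µM to 0.78 µM final, in duplicate. CC50 estimated by regression analysis.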

[5] = test system: CEM-SS; experiment: as §2; type: cell-based; settings: cem-ss; method in brief: as §3
[6] = test system: Human immunodeficiency virus 1; experiment: Antiviral activity against HIV1 RF infected in human CEM-SS cells assessed as cytoprotective effect by measuring increase in cell viability by XTT assay; type: functional, cell-based; method in brief: as §1

Compound	IC50 [1]	ΔTm [2]	Activity [3]	CC50 [4]	CC50 [5]	EC50 ([6]; Human immunodeficiency virus 1, RF, CEM-SS)	EC50 [6]
Cc1cc(O)c(=O)c(O)cc1C(=O)C1CCCCC1	520 nM and 210 nM	2 °C and 2.4 °C	<35%	2300 to 3100 nM	2700 to 7000 nM	–	–
Cc1cc(O)c(=O)c(O)cc1-c1cccc2ccccc12	560 nM and 260 nM	1 °C and 1.5 °C	<35%	2100 to 5400 nM	3300 to 6700 nM	–	–
Cc1cc(O)c(=O)c(O)cc1C(=O)c1ccc(-c2ccccc2)cc1	1000 nM and 590 nM	1.7 °C and 1.9 °C	<35%	140 to 970 nM	100 to 830 nM	–	–
Cc1cc(O)c(=O)c(O)cc1-c1ccc(C(F)(F)F)cc1	800 nM and 1100 nM	0.2 °C and 0.9 °C	<35%	2300 to 7100 nM	2200 to 6700 nM	–	–
CCOC(=O)c1cc(O)c(=O)c(O)cc1C	540 nM and 250 nM	2.9 °C and 2.4 °C	<50%	–	8500 to 9700 nM and 22000 nM	4800 to 5100 nM	–
COC(=O)c1cc(O)c(=O)c(O)cc1C	440 nM and 160 nM	2.9 °C and 2.7 °C	–	–	5400 to 11000 nM and 15000 nM	–	2200 to 4200 nM and 7200 to 7700 nM
CC(=O)c1cc(O)c(=O)c(O)cc1C	570 nM and 290 nM	2.3 °C and 2.9 °C	–	–	7700 to 24000 nM and 20000 to 21000 nM	–	2800 to 5200 nM and 6500 to 7300 nM
Cc1cc(O)c(=O)c(O)cc1C(=O)c1ccccc1	320 nM and 220 nM	2.5 °C and 2.9 °C	<35%	–	2600 to 8800 nM and 7200 to 8800 nM	–	–
Cc1cc(O)c(=O)c(O)cc1-c1ccccc1	250 nM and 390 nM	2.2 °C and 1.5 °C	<35%	–	5600 to 7000 nM and 2500 to 3700 nM	–	–
